Assay results: publication PMC7311271 (Nature chemical biology, 2020)

How the values were obtained:
[1] = molecular target: recombinant human G6PD (Homo sapiens, UniProt P11413); test: G6PD diaphorase-coupled enzymatic assay; format: biochemical
How it was run: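 Recombinant human G6PD was expressed in E. coli with an N-terminal His6 tag, purified on Ni, thrombin-cleaved and size-excluded. Reactions started with 1 mM G6P at 30 °C, read each minute (ex 530/em 590 nm). RFU/min was normalised to no-compound wells, and IC50 came from a 4-parameter fit.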

[2] = system: G6PD cellular activity in HCT116 cells; test: NADPH active hydride 2H-labeling from [1-2H]-glucose in HCT116 cells; format: cell-based, human
How it was run: (§1)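 HCT116 cells were incubated 2 h at 37 °C, 5% CO2 in medium containing [1-2H]-glucose tracer plus increasing doses of the test compound. Read-out was 2H transfer to the NADPH active hydride or to free palmitic acid, measured by LC-MS; dose-response curves, n = 3.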

[3] = system: mouse bone-marrow derived macrophages; test: LC-MS quantification of NADPH pools, macrophages; format: cell-based
[4] = system: CD8+ T cells; test: Untargeted metabolomics on CD8+ T cells; format: cell-based, mouse; conditions: active CD8+ T cells, 2 h
How it was run: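 Active mouse CD8+ T cells were treated 2 h with the test compound. Water-soluble metabolites were extracted and profiled by LC-MS; mean, n = 3. Metabolites with fold-change > 4 were flagged.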

[5] = system: G6PD in active mouse CD8+ and CD4+ T cells; test: NADPH labeling, NADPH, NADP+ and 6-pg levels in active T cells; format: cell-based
How it was run: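 Active CD8+ T cells (day 4–5 post-activation), including cells from G6PD-Tg mice and littermate controls, were treated 2 h with increasing test-compound doses, with a [1-2H]-glucose tracer for labeling. For reversibility, cells were pretreated 2 h, then moved to final media for 2 h. For absolute quantification, extracts were spiked with NADP+ or NADPH standards, and packed cell volume was taken as 1.5 µL per 2 × 10^6 cells. Analysis was by LC-MS, n = 3, two-tailed unpaired t-test.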

[6] = system: HCT116 cells; test: Metabolomics in wild-type and ΔG6PD HCT116 cells; format: cell-based, human; conditions: 50 μM, 2 h
How it was run: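 Adherent cells were grown to 80% confluency. Medium containing test compound was added, and cells were held at 37 °C in 5% CO2 for 2 h. Extraction was at −20 °C for ~30 min, after which wells were scraped and extracts centrifuged (16,000 rpm, 15 min, 4 °C). Supernatants were stored at −80 °C and analysed by LC-MS.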

[7] = system: T cell lineages; test: LC-MS quantification of NADPH and NADP+ pools, T cell lineages; format: cell-based
How it was run: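 Suspension T cells (2×10^6 in 1 mL medium, 12-well plates) were incubated with the test compound. Metabolites were acid-extracted 5 min on ice and neutralised with NH4HCO3. After centrifugation (15 min, 16,000 rpm, 4 °C), supernatants were analysed for NADPH and NADP+ by LC-MS.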

[8] = system: active CD8+ T cells; test: Intracellular cytokines in active CD8+ T cells; format: cell-based, mouse; conditions: PMA + IO, increasing doses
How it was run: (§2)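 Mouse CD4+ or CD8+ T cells were activated 48 h with plate-bound anti-CD3 (10 µg/ml)/anti-CD28 (5 µg/ml), IL-2 (100 U/mL) and 100 μM alanine, then kept in IL-2 and used at day 4–5. Cells were restimulated 6 h with PMA (20 ng/ml) + ionomycin (1 ug/ml), GolgiStop and increasing test-compound concentrations. After Live/Dead Aqua, CD4/CD8a surface staining, fixation and permeabilisation, IFNγ, TNFα and IL-2 were read by flow cytometry.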

[9] = system: CD4+ T cells; test: CD4+ T cell proliferation by CFSE dilution; format: cell-based, mouse; conditions: day 3 post-activation
How it was run: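 In a Treg suppression set-up, mouse Tconv cells were labeled with CFSE and Treg cells with CellTrace Violet. Tconv cells were stimulated with irradiated antigen-presenting cells plus CD3ε mAb (1 µg/mL). After 72 h, proliferation was read by flow cytometry as dye dilution.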

[10] = system: neutrophils; test: NADPH in neutrophils; format: cell-based
How it was run: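 Mouse neutrophils were enriched by negative selection from femur/tibia bone marrow of 8–12 week old mice. Cells were cultured in RPMI with 10% heat-inactivated FBS, 5 mM HEPES and 2 mM EDTA. Metabolites were extracted after 30 min of PMA stimulation and analysed for NADPH by LC-MS.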

[11] = system: G6PD cellular activity in HCT116 cells; test: Free palmitic acid; format: cell-based, human; conditions: dose response
How it was run: as §1

[12] = system: mouse neutrophils; test: Neutrophil oxidative burst assay; format: cell-based; conditions: PMA 100 nM, 50 μM
How it was run: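 Mouse bone-marrow neutrophils were plated at 2 × 10^5 cells/well in bicarbonate-free RPMI 1640 on Cell-Tak-coated wells, spun 200 × g for 1 min and rested 1 h at 37 °C. Test compound (50 µM) or vehicle was added just before the run. Oxidative burst was triggered with PMA (100 nM), and rotenone + antimycin A (0.5 µM each) were added at t = 20 min. OCR was measured by extracellular flux analysis; n = 6.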

[13] = system: oxPPP flux in active CD8+ T cells; test: Absolute oxPPP flux by 14CO2 emission; format: cell-based, mouse; conditions: 10 μM, 4 h
How it was run: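 Active mouse CD8+ T cells were used at day 4 post plate-bound anti-CD3/anti-CD28 stimulation, cultured with IL-2. Three million cells were incubated 4 h in a sealed flask with 0.1% DMSO or 10 μM test compound. Released 14CO2 was trapped in 10 M KOH, the reaction was stopped with 1 M HCl, and radioactivity was counted by scintillation. Flux (fmol h-1 cell-1) was normalised to cell number, labeling time and tracer fraction; mean ± SD, n = 5.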

[14] = system: HCT116 and HepG2 cells; test: NADPH pools and NADP+/NADPH ratio in HCT116 and HepG2 cells; format: cell-based, human
How it was run: (§3)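 Adherent HepG2 or HCT116 cells were grown to 80% confluency in 6-well plates, then given fresh medium containing the test compound over a dose range. They were incubated 2 h at 37 °C, 5% CO2. Metabolites were extracted ~30 min at −20 °C, scraped and centrifuged (15 min, 16,000 rpm, 4 °C). Supernatants were analysed by LC-MS for 6-pg, NADPH and NADP+ (n = 3).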

[15] = system: active CD8+ T cells; test: Fatty acid synthesis; format: cell-based, mouse; conditions: 2 h, [U-13C]glucose tracer
[16] = system: CD8+ T cells; test: CD8+ T cell viability; format: cell-based, mouse
[17] = system: HCT116 cells; test: Colony formation; format: cell-based, human; conditions: increasing doses
[18] = system: bone marrow derived macrophages; test: Intracellular cytokines and iNOS in bone marrow derived macrophages; format: cell-based, mouse
How it was run: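 Mouse bone-marrow progenitors from femur and tibia were matured in DMEM with 10% FBS and 20% L929-conditioned medium. Macrophages were stimulated 6 h with LPS (100 ng/mL) + IFNγ (20 ng/mL), with GolgiStop and increasing test-compound concentrations. Cells were stained with Live/Dead Aqua, fixed and permeabilised, and stained for TNFα, IL-6 and iNOS before flow cytometry; 2 independent experiments.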

[19] = system: active CD8+ and CD4+ T cells; test: Intracellular ROS; format: cell-based, mouse; conditions: 2 h
How it was run: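 Active mouse T cells were incubated 2 h with increasing test-compound concentrations, then stained with CellROX Green and a viability dye and analysed by flow cytometry.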

[20] = system: RBC = red blood cells (mouse); test: LC-MS quantification of NADPH pools, RBCs; format: cell-based
How it was run: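 Mouse blood was collected by cardiac puncture into heparin. Serum and buffy coat were removed after a 500 rpm spin at 4 °C, and cells were washed three times in PBS and used immediately in RPMI. Red cells (2×10^6 in 1 mL, 12-well plates) were incubated with the test compound, acid-extracted, neutralised with NH4HCO3, and analysed for NADPH by LC-MS.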

[21] = system: human neutrophils; test: Neutrophil oxidative burst assay; format: cell-based; conditions: PMA 100 nM, 50 μM
How it was run: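 Human neutrophils were plated at 5 × 10^4 cells/well in RPMI 1640 with 0.1% human serum albumin on Cell-Tak-coated wells, spun 200 × g for 1 min and rested 1 h at 37 °C. Test compound (50 µM) or vehicle was added just before the run. Burst was triggered with PMA (100 nM), and OCR was measured by extracellular flux analysis; n = 6.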

[22] = molecular target: G6PD in HepG2 lysates (Homo sapiens, UniProt P11413); test: Cellular thermal shift assay; format: binding; conditions: 50 μM, up to 56 °C
Sequence of G6PD in HepG2 lysates (P11413 whole entry): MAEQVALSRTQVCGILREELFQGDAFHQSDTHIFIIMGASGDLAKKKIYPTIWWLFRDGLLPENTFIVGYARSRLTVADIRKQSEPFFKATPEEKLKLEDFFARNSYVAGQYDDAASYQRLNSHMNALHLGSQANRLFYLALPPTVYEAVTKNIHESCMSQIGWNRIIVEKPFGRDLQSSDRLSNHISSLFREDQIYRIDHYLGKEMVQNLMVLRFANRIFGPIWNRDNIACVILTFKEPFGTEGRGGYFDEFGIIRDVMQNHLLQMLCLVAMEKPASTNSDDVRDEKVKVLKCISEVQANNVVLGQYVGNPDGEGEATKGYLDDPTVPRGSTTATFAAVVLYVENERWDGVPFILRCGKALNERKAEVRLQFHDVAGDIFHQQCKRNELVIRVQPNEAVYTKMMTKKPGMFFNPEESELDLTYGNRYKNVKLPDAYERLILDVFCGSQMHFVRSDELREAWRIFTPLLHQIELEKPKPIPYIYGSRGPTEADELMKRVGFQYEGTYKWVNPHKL
How it was run: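 Lysates took test compound or DMSO for 30 min on ice, then were heated 3 min at 47, 50, 53 or 56 °C. After 3 min cooling at room temperature, insoluble material was spun out (17,000 g, 20 min). G6PD signal is expressed relative to the DMSO control.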

[23] = system: CD4+ T cells (Foxp3+ iTreg); test: Foxp3+ iTreg formation and proliferation; format: cell-based, mouse; conditions: CD3/CD28 stimulation in the presence of TGF-β
[24] = system: CD8+ T cells; test: CD8+ T cell proliferation by Cell Trace Violet dilution; format: cell-based, mouse; conditions: day 4 post-activation
How it was run: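 Naïve CD8+ T cells were isolated from mouse spleen by magnetic bead selection and stained with CellTrace Violet. Cells were kept naïve with IL-7 or stimulated with anti-CD3/anti-CD28 + IL-2, in increasing test-compound concentrations. Cells were refed at days 2 and 3. At day 4, dye dilution was read by flow cytometry with propidium iodide as viability stain; 2 independent experiments.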

[25] = system: active CD4+ T cells; test: Intracellular cytokines in active CD4+ T cells; format: cell-based, mouse; conditions: PMA + IO, increasing doses
How it was run: as §2

[26] = system: mouse naïve CD8+ T cells stimulated by CD3/CD28 + IL-2; test: T cell activation markers; format: cell-based; conditions: increasing concentrations
How it was run: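 Naïve CD8+ T cells were isolated from mouse spleens as strained single-cell suspensions in PBS with 0.5% BSA and 2 mM EDTA. Cells were rested with IL-7 (50 U/mL) or stimulated 48 h on plate-bound anti-CD3 (10 µg/ml) plus anti-CD28 (5 µg/ml) in RPMI with 100 μM alanine and IL-2 (100 U/mL), with increasing test compound. Read-outs were Live/Dead Aqua viability, surface CD69 and CD25, and FSC-A size. Two independent experiments were run.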

[27] = system: G6PD cellular activity in HepG2 cells; test: 6-pg levels in HepG2 cells; format: cell-based, human
How it was run: as §3

[28] = system: G6PD cellular activity in HCT116-mPgd cells; test: 6-pg levels in HCT116-mPgd cells; format: cell-based, human; conditions: dose response, compared with DHEA

Sequence of recombinant human G6PD (P11413 28-515): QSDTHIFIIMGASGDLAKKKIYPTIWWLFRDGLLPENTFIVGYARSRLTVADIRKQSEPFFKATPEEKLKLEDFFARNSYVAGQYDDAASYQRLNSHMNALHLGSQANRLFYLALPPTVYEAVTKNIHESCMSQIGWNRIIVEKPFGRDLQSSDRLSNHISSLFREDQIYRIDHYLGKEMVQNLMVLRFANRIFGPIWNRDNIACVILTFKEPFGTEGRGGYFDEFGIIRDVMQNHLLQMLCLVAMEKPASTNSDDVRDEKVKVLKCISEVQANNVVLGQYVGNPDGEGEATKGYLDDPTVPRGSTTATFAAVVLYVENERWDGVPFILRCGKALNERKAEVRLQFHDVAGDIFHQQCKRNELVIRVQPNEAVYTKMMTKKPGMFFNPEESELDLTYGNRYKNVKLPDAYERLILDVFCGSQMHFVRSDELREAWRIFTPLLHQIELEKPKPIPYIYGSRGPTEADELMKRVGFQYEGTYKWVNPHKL

SMILES: CN(c1cccc(C#N)c1)c1ncc2c(n1)CCCC2=O [G6PDi-neg-ctrl, 3-[methyl(5-oxo-5,6,7,8-tetrahydroquinazolin-2-yl)amino]benzonitrile]
- in vitro activity against human G6PD [1]: lacked any activity

SMILES: N#Cc1cc(Nc2ncc3c(n2)CCCCC3=O)cs1 [G6PDi-1, 4-([5-oxo-6H,7H,8H,9H-cyclohepta[d]pyrimidin-2-yl]amino)thiophene-2-carbonitrile]
- dose-dependent decrease in 2H transfer to NADPH's active hydride ([2]; dose response): dose-dependent decrease
- effect on NADPH [3]: did not decrease
- specificity of metabolic effects [4]: clean on-target activity
- time to restoration of NADPH, NADP+ and 6-pg levels after removing the inhibitor ([5]; activated CD8+ T cells): ≤ 2 h
- effect of G6PD overexpression on dose response of NADPH and NADP+ ([5]; active CD8+ T cells from G6PD-Tg mice vs littermate controls): markedly shifted the dose response
- time to onset of effects on NADPH labeling and NADP+, NADPH and 6-pg levels ([5]; active CD8+ T cells, 50 μM): ≤ 10 min
- NADPH and 6-pg levels ([5]; mouse CD8+ and CD4+ T cells day 4–5 post-activation): decreased
- 2H transfer from glucose to NADPH ([5]; mouse CD8+ and CD4+ T cells day 4–5 post-activation, 10 μM, [1-2H]-glucose): completely blocked
- mode of binding to G6PD ([1]; in vitro dilution experiments and competition assays against both substrates): reversibly and non-competitively
- off-target metabolic effects [6]: some potential off-target effects on purine nucleosides
- decrease in NADPH [7]: greater than 10 fold
- IFNγ and TNF-α production [8]: blocked
- proliferation of CD4+ T cells [9]: minimal effect
- effect on NADPH [10]: did impact NADPH
- dose-dependent decrease in 2H transfer to C16:0 [11]: dose-dependent decrease
- oxidative burst (oxygen consumption rate) [12]: decreased
- absolute oxPPP flux [13]: blocked
- NADPH pools ([14]; HCT116 and HepG2 cells): largely unperturbed
- NADP+/NADPH ([14]; HCT116 cells, dose response): dose-dependent increase
- fatty acid synthesis [15]: nearly completely ablated
- viability [16]: minimal effect
- colony formation [17]: dose-dependent decrease
- LPS-induced pro-inflammatory cytokine production or iNOS upregulation [18]: did not decrease
- reactive oxygen species (ROS) [19]: elevated
- sensitivity of NADPH pools [20]: fairly sensitive
- oxidative burst (oxygen consumption rate) [21]: decreased
- thermal stabilization of G6PD [22]: significant thermal stabilization
- formation and proliferation of Foxp3+ cells [23]: unaffected
- activation-dependent proliferation [24]: minimal effect
- IL-2 and TNF-α production [25]: blocked
- upregulation of activation markers and activation-dependent increase in cell size [26]: did not alter
- dose-dependent decrease in 6-pg levels ([27]; HepG2 cells, dose response): dose-dependent decrease
- IC50 ([27]; Homo sapiens, HepG2, read-out: IC50 for decrease in 6-pg levels): ~13 µM
- suppression of 6-pg levels [28]: much more effectively suppressed

SMILES: Cc1cccc(Nc2ncc3c(n2)CCCC3=O)c1 [G6PDi-precursor, 2-[(3-methylphenyl)amino]-5,6,7,8-tetrahydroquinazolin-5-one]
- in vitro activity against human G6PD [1]: low micromolar

SMILES: OC[C@H]1O[C@@H](Oc2cc(O)cc(/C=C/c3ccc(O)cc3)c2)[C@H](O)[C@@H](O)[C@@H]1O [polydatin, reference compound]
- effect on NADPH active hydride labeling ([2]; 50 μM, 2 h): failed to decrease
- effect on 6-pg levels ([27]; HepG2 cells, 50 μM, 2 h): failed to decrease
